{"data": "Experimental data gathered from unrelated publications", "note": "Each line is one published result; the experiments were not run side by side."}
{"SMILES": "Cl.Fc1ccc(Oc2ccc(Nc3ccc4ncc(OCC5CCNCC5)nc4c3)cc2)cc1", "host": "SCID mouse", "matrix": "plasma", "route": "intraperitoneal", "dose": "50 mg/kg", "half-life": "> 2400 min"}
{"SMILES": "Cc1ncsc1-c1ccc([C@H](C)NC(=O)[C@@H]2C[C@@H](O)CN2C(=O)[C@@H](NC(=O)CCCCCCCCC(=O)N2CCC(n3cc(-c4ccc5c(c4)CCN5C(=O)Cc4cccc(OC(F)(F)F)c4)c4c(N)ncnc43)CC2)C(C)(C)C)cc1", "host": "male C57BL/6 mouse", "matrix": "plasma", "route": "intravenous", "dose": "1 mg/kg", "half-life": "186 min"}
{"SMILES": "CC(C)C[C@@H]1CCO[C@@H]2[C@H](CN[C@@H]2C(=O)N[C@H]2[C@H]3O[C@H](SCC/C=C\\[C@H]2C)[C@H](O)[C@@H](O)[C@H]3O)C1", "host": "mouse", "matrix": "plasma", "route": "intravenous", "dose": "3 mg/kg", "notes": "single dose", "half-life": "280 min"}
{"SMILES": "CC1(CNc2nc(-c3cccs3)nc(Cl)c2-c2c(F)cc(N)cc2F)COC1", "host": "mouse", "matrix": "plasma", "route": "intraperitoneal", "dose": "2.5 mg/kg", "half-life": "90.6 min"}
{"SMILES": "NCc1ccc(-c2nn(Cc3ccncc3)c3ccccc23)o1", "host": "male CD-1 mouse", "matrix": "plasma", "route": "oral", "dose": "10 mg/kg", "half-life": "105 min"}
{"SMILES": "COc1cccc2c(N3CCC(CCP(=O)(O)O)CC3)ncnc12", "host": "female BALB/c mouse", "matrix": "serum", "route": "subcutaneous", "dose": "50 mg/kg", "notes": "tumour-bearing", "half-life": "102 min"}
{"SMILES": "CN(C)C(=O)c1cc2cnc(Nc3ccc(-c4ccc5c(=O)cc(N6CCOCC6)oc5c4)cc3)nc2n1C1CCCC1", "host": "BALB/c mouse", "matrix": "plasma", "route": "oral", "dose": "20 mg/kg", "half-life": "198 min"}
{"SMILES": "COC1=CC(c2ccc[nH]2)=N/C1=C\\c1cc(Cc2ccc(OC(F)(F)F)cc2)c(C)[nH]1.Cl", "host": "male CD-1 mouse", "matrix": "liver", "route": "oral", "dose": "40 mg/kg", "notes": "single dose", "half-life": "3500 min"}
{"SMILES": "COc1ccc(C[C@H](NC(=O)[C@H](C)NC(=O)CN2CCOCC2)C(=O)N[C@@H](Cc2ccccc2)C(=O)C2(C)CO2)cc1 (stereo in doubt)", "host": "mouse", "matrix": "plasma", "route": "oral", "dose": "20 mg/kg", "notes": "single dose", "half-life": "42 min"}
{"SMILES": "CC(C)(C)c1sc2ncnc(Oc3c(F)cccc3OC(F)(F)F)c2c1-c1ccc(Cl)cc1", "host": "mouse", "matrix": "plasma", "route": "intravenous", "dose": "1 mg/kg", "half-life": "149 min"}
{"SMILES": "OCc1nc2ccc(NCc3ccc(C(F)(F)F)cc3)cc2[nH]1", "host": "male BALB/c mouse", "matrix": "plasma", "route": "oral", "dose": "10 mg/kg", "half-life": "216 min"}
{"SMILES": "Cc1ccc(OCC(=O)N[C@@H](Cc2c[nH]c3ccccc23)C(=O)OC(C)C)cc1", "host": "male Sprague-Dawley mouse", "matrix": "plasma", "route": "oral", "dose": "20 mg/kg", "half-life": "366 min"}
{"SMILES": "Cc1cc(-c2ccnc3[nH]cc(F)c23)cc(F)c1[C@@]1(O)[C@H](C)CN(C(=O)CN)C[C@@H]1C", "host": "male CD-1 mouse", "matrix": "plasma", "route": "oral", "dose": "3 mg/kg", "half-life": "510 min"}
{"SMILES": "OCc1ccc(-c2nn(Cc3ccccc3)c3ccccc23)o1", "host": "male CD-1 mouse", "matrix": "plasma", "route": "intravenous", "dose": "5 mg/kg", "half-life": "83.4 min"}
{"SMILES": "Cc1[nH]c(C)c(S(=O)(=O)Nc2ccc(C(F)(F)F)c(Cl)c2)c1C(=O)N1CCC(F)(F)C1", "host": "male CD-1 mouse", "matrix": "plasma", "route": "intraperitoneal", "dose": "40 mg/kg", "half-life": "238 min"}
{"SMILES": "Cc1ccc(CCC(=O)Nc2nnc(S(N)(=O)=O)s2)cc1", "host": "male BALB/c mouse", "matrix": "plasma", "route": "oral", "dose": "20 mg/kg", "half-life": "278 min"}
{"SMILES": "Cc1ncsc1-c1ccc([C@H](C)NC(=O)[C@@H]2C[C@@H](O)CN2C(=O)[C@@H](NC(=O)CCCCCCCCCCC(=O)NCCCn2cc(-c3ccc4c(c3)CCN4C(=O)Cc3cccc(OC(F)(F)F)c3)c3c(N)ncnc32)C(C)(C)C)cc1", "host": "mouse", "matrix": "plasma", "route": "intravenous", "dose": "1 mg/kg", "half-life": "198 min"}
{"SMILES": "Cc1ccc(N(c2ccc(NC(=O)CN(C)c3ccccc3N3CCCC3=O)cc2)C(C)C)cc1", "host": "male CD-1 mouse", "matrix": "plasma", "route": "oral", "dose": "20 mg/kg", "half-life": "88.8 min"}
{"SMILES": "COCC(=O)N1CCc2[nH]c3c(Cl)c(Cl)ccc3c2[C@@H]1C", "host": "C57BL/6 mouse", "matrix": "blood", "route": "oral", "dose": "20 mg/kg", "half-life": "289 min"}
{"SMILES": "Cc1cc(-c2ccnc3[nH]cc(F)c23)cc(F)c1[C@@]1(O)[C@H](C)CN(C2CCS(=O)(=O)CC2)C[C@@H]1C", "host": "male CD-1 mouse", "matrix": "plasma", "route": "oral", "dose": "3 mg/kg", "half-life": "150 min"}
{"SMILES": "NCc1ccc(-c2nn(Cc3ccccc3)c3ccccc23)o1", "host": "male CD-1 mouse", "matrix": "plasma", "route": "intraperitoneal", "dose": "30 mg/kg", "half-life": "140 min"}
{"SMILES": "COC1=CC(c2ccc[nH]2)=N/C1=C\\c1[nH]c(Cc2ccc(OC(F)(F)F)cc2)cc1Cc1ccc(OC(F)(F)F)cc1", "host": "male CD-1 mouse", "matrix": "liver", "route": "oral", "dose": "40 mg/kg", "notes": "single dose", "half-life": "457 min"}
{"SMILES": "O=C1CCC(N2Cc3cc(C4CCN(Cc5ccccc5)CC4)ccc3C2=O)C(=O)N1 (centres unmarked)", "host": "male CD-1 mouse", "matrix": "plasma", "route": "intravenous", "dose": "1 mg/kg", "half-life": "197 min"}
